In experiment [1] the test system is LoVo. The experiment in a line: Ratio of IC50 against sensitive LoVo cell line and that of doxorubicin resistance LoVo cell line was determined after 1 hr exposure. It counts as functional, Homo sapiens.
The test system of experiment [2] is LoVo. The experiment can be described thus: Cytotoxicity against doxorubicin resistant LoVo cell line was determined against 144 hrs. It is filed as functional, cell-based. Conditions: Homo sapiens. The procedure, abridged: (§1)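 MTT assay on doxorubicin-sensitive LoVo and resistant LoVo/Dx cells, 24 h preincubation, then 1 h or 144 h drug exposure at 37 °C, 5% CO2. IC50 in nM. Resistance index is IC50 on LoVo/Dx divided by IC50 on LoVo.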

For experiment [3], the system named is LoVo. The experiment in a line: Cytotoxicity against human LoVo cancer cell line was determined after 1 hr. It is filed as functional, cell-based. The procedure, abridged:
as §1

The test system of experiment [4] is LoVo. The experiment can be described thus: Cytotoxicity against doxorubicin resistant LoVo cell line was determined against 1 hour. It is filed as functional, cell-based. The conditions noted are these: Homo sapiens. A digest of the protocol: as §1
Experiment [5] in a line: Cytotoxicity is determined as the concentration required to inhibit the growth of human colon adenocarcinoma (HT-29) cell line.
For a further experiment, the system named is PC-3. The experiment in a line: Cytotoxicity against human PC3 cancer cell line was determined after 1 hr. It counts as functional, cell-based. Conditions: PC-3, 1 h. A digest of the protocol: (§2)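 MTT colorimetric assay. Cells seeded by growth characteristics and preincubated 24 h, then exposed to drug for 1 h or 144 h at 37 °C, 5% CO2. H460M, MKN45 and PC-3 were grown in RPMI 1640 with 10% FCS. HCT116 was grown in D-MEM with 10% FBS and 2 mM glutamine.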

In the next experiment the test system is Nucleic Acid. The experiment in a line: Binding site preference is determined as the ratio of Poly (dA-dT)2 to Poly (dG-dC)2. It is filed as nucleic-acid assay. A digest of the protocol:
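Ethidium displacement fluorometry at pH 7.0 (10 mM Na2HPO4, 10 mM NaH2PO4, 1 mM EDTA) with 1.26 μM ethidium bromide and 1 μM [poly(dA-dT)]2 or [poly(dG-dC)]2, 20 °C. Ex 546 nm, em 595 nm, drug added serially from a DMSO stock. Preference taken from the [AT]/[GC] ratio of C50 values, counted significant only below 0.7 or above 1.3.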

The test system of experiment [6] is SNB-19. The experiment can be described thus: Percent growth of CNS SNB-19 cell line was determined at 10e-5 M concentration after 48 hr of exposing. It counts as functional, Homo sapiens. The procedure, abridged: (§3)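 NCI sulforhodamine B screen. Cells seeded by growth rate, 24 h drug-free, then 48 h exposure to 10^-8, 10^-6 or 10^-5 M. Protein-stain optical density expressed as percent growth relative to untreated control (100%); negative values indicate cell kill.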

In experiment [7] the test system is DU-145. The experiment can be described thus: Percent growth of prostate DU-145 cell line was determined at 10e-6 M concentration after 48 hr of exposing. It counts as functional, Homo sapiens.
Experiment [8] deals with DU-145. The experiment can be described thus: Percent growth of prostate DU-145 cell line was determined at 10e-8 M concentration after 48 h of exposing. It counts as functional, Homo sapiens.
Experiment [9] can be described thus: Percent growth of melanoma LOX IMV1 cell line was determined at 10e-5 M concentration after 48 hr of exposing. It is filed as functional, Homo sapiens. A digest of the protocol:
as §3

The nature of experiment [10]: Percent growth of melanoma LOX IMV1 cell line was determined at 10e-6 M concentration after 48 hr of exposing. It is filed as functional, Homo sapiens. The procedure, abridged: as §3
Experiment [11] in a line: Percent growth of melanoma LOX IMV1 cell line was determined at 10e-8 M concentration after 48 hr of exposing. It counts as functional, Homo sapiens. The procedure, abridged: as §3
A further experiment relates to MKN-45. The experiment in a line: Cytotoxicity against human MKN45 cancer cell line was determined after 1 hr. The conditions noted are these: MKN-45, 1 h. It is filed as functional, cell-based. A digest of the protocol: as §2
The next experiment deals with HCT-116. The experiment in a line: Cytotoxicity against human HCT116 cancer cell line was determined after 1 hr. Conditions: HCT-116, 1 h. It is filed as functional, cell-based. A digest of the protocol: as §2
Experiment [12] has as its system SNB-19. The experiment in a line: Percent growth of CNS SNB-19 cell line was determined at 10e-6 M concentration after 48 hr of exposing. It counts as functional, Homo sapiens. The procedure, abridged:
as §3

The test system of experiment [13] is SNB-19. The experiment can be described thus: Percent growth of CNS SNB-19 cell line was determined at 10e-8 M concentration after 48 hr of exposing. It is filed as functional, Homo sapiens. A digest of the protocol: as §3
In experiment [14] the test system is 786-0. The experiment in a line: Percent growth of renal 786-O cell line was determined at 10e-5 M concentration after 48 hr of exposing. It is filed as functional, Homo sapiens. The procedure, abridged:
as §3

Experiment [15] relates to 786-0. The experiment can be described thus: Percent growth of renal 786-O cell line was determined at 10e-6 M concentration after 48 h of exposing. It counts as functional, Homo sapiens. The procedure, abridged:
as §3

The test system of experiment [16] is 786-0. The experiment in a line: Percent growth of renal 786-O cell line was determined at 10e-8 M concentration after 48 h of exposing. It counts as functional, Homo sapiens. The procedure, abridged:
as §3

For experiment [17], the system named is MCF7. The experiment in a line: Percent growth of breast MCF-7 cell line was determined at 10e-6 M concentration after 48 h of exposing. It is filed as functional, Homo sapiens.
For experiment [18], the system named is MCF7. The experiment can be described thus: Percent growth of breast MCF-7 cell line was determined at 10e-8 M concentration after 48 hr of exposing. It counts as functional, Homo sapiens.
The subject of experiment [19] is SW-620. The experiment can be described thus: Percent growth of colon SW-620 cell line was determined at 10e-5 M concentration after 48 hr of exposing. It is filed as functional, Homo sapiens. A digest of the protocol: as §3
Experiment [20] concerns SW-620. The experiment can be described thus: Percent growth of colon SW-620 cell line was determined at 10e-6 M concentration after 48 hr of exposing. It is filed as functional, Homo sapiens. A digest of the protocol:
as §3

The subject of experiment [21] is SW-620. The experiment in a line: Percent growth of colon SW-620 cell line was determined at 10e-8 M concentration after 48 hr of exposing. It counts as functional, Homo sapiens. The procedure, abridged: as §3
Experiment [22] concerns NCI-H460. The experiment in a line: Percent growth of lung NCI-H460 cell line was determined at 10e-5 M concentration after 48 hr of exposing. It counts as functional, Homo sapiens. The procedure, abridged:
as §3

In experiment [23] the test system is NCI-H460. The experiment in a line: Percent growth of lung NCI-H460 cell line was determined at 10e-6 M concentration after 48 hr of exposing. It counts as functional, Homo sapiens. A digest of the protocol: as §3
For experiment [24], the system named is NCI-H460. The experiment can be described thus: Percent growth of lung NCI-H460 cell line was determined at 10e-8 M concentration after 48 hr of exposing. It counts as functional, Homo sapiens. A digest of the protocol: as §3
In experiment [25] the test system is MOLT-4. The experiment can be described thus: Percent growth of leukemia MOLT-4 cell line was determined at 10e-5 M concentration after 48 hr of exposing. It counts as functional, Homo sapiens. The procedure, abridged: as §3
Experiment [26] relates to MOLT-4. The experiment can be described thus: Percent growth of leukemia MOLT-4 cell line was determined at 10e-6 M concentration after 48 h of exposing. It counts as functional, Homo sapiens. The procedure, abridged: as §3
The subject of experiment [27] is MOLT-4. The experiment can be described thus: Percent growth of leukemia MOLT-4 cell line was determined at 10e-8 M concentration after 48 hr of exposing. It is filed as functional, Homo sapiens. The procedure, abridged: as §3
The subject of experiment [28] is OVCAR-4. The experiment can be described thus: Percent growth of ovarian OVCAR-4 cell line was determined at 10e-5 M concentration after 48 hr of exposing. It is filed as functional, Homo sapiens. A digest of the protocol:
as §3

Experiment [29] relates to OVCAR-4. The experiment can be described thus: Percent growth of ovarian OVCAR-4 cell line was determined at 10e-6 M concentration after 48 hr of exposing. It counts as functional, Homo sapiens. A digest of the protocol: as §3
Experiment [30] deals with OVCAR-4. The experiment can be described thus: Percent growth of ovarian OVCAR-4 cell line was determined at 10e-8 M concentration after 48 hr of exposing. It is filed as functional, Homo sapiens. A digest of the protocol:
as §3

The test system of experiment [31] is DU-145. The experiment can be described thus: Percent growth of prostate DU-145 cell line was determined at 10e-5 M concentration after 48 hr of exposing. It is filed as functional, Homo sapiens.
Experiment [32] is described as follows: Cytotoxicity against human PC3 cancer cell line was determined after 144 hr. It is filed as cell-based. The conditions noted are these: Cancer cell lines. The procedure, abridged: as §2
A short description of experiment [33]: Cytotoxicity against human LoVo cancer cell line was determined after 144 hr. It counts as cell-based. A digest of the protocol:
as §1

A short description of experiment [34]: Cytotoxicity against human HCT116 cancer cell line was determined after 144 hr. It is filed as cell-based. The conditions noted are these: HCT-116, 144 h. A digest of the protocol: as §2
The subject of experiment [35] is MCF7. The experiment in a line: Percent growth of breast MCF-7 cell line was determined at 10e-5 M concentration after 48 hr of exposing. It is filed as functional, Homo sapiens.

Structures are written as SMILES.

The text below walks through data of ChEMBL document CHEMBL1138784, “Rational design, synthesis, and biological evaluation of bis(pyrimido[5,6,1-de]acridines) and bis(pyrazolo[3,4,5-kl]acridine-5-carboxamides) as new anticancer agents” (J Med Chem, 2004).

For orientation: IC50 means the concentration that gives 50% inhibition. Higher therefore signals weaker potency.

Take `COc1cccc2c1C(=O)c1c(O)c3c(c(O)c1C2=O)C[C@@](O)(C(=O)CO)C[C@@H]3O[C@H]1C[C@H](N)[C@H](O)[C@H](C)O1` [DOXORUBICIN]: in the experiment on LoVo [1], the Resistance index was determined as 11. Moreover, the IC50 amounted to 2300 nM in the experiment with LoVo [2], 810 nM in the experiment with LoVo [3] and 9100 nM in the experiment with LoVo [4].

Turning to `CN(C)CCn1c(=O)c2ccc(NCCCN(C)CCCNc3ccc4c(=O)n(CCN(C)C)c(=O)n5c6ccccc6c(=O)c3c45)c3c(=O)c4ccccc4n(c1=O)c23`, the Resistance index with LoVo [1] is on record as 2.1. In addition, the IC50 in [5] is below 0.1 nM; with PC-3, 4.1 nM; in the experiment with LoVo [2], 3.1 nM; in the experiment on LoVo [3] it was 5.2 nM; with LoVo [4], 11 nM; in the experiment with MKN-45, 0.01 nM. Moreover, the IC50 worked out at 0.72 nM in the experiment on HCT-116, 1.6 nM in experiment [32], 0.31 nM in experiment [33] and 0.1 nM in [34]. Also, the Binding site preference with Nucleic Acid amounted to 25. The Growth in the experiment with SNB-19 [6] is given as -53%; in the experiment on DU-145 [7], -13%; with DU-145 [8], 37%; in experiment [9] it was -82%; in experiment [10] it was -43%; in experiment [11] it was 25%. The Growth with SNB-19 [12] was 7%; with SNB-19 [13], 32%; in the experiment on 786-0 [14] it was -100%; with 786-0 [15], 4%; in the experiment with 786-0 [16] it was 34%; with MCF7 [17] it was 0%. Besides, the Growth with MCF7 [18] is 31%; with SW-620 [19], -89%; with SW-620 [20], -25%; in the experiment with SW-620 [21] it was 26%; in the experiment with NCI-H460 [22], -95%; in the experiment on NCI-H460 [23], -22%. The Growth in the experiment on NCI-H460 [24] was 13%; with MOLT-4 [25] it was -71%; in the experiment on MOLT-4 [26], -26%; in the experiment with MOLT-4 [27], 9%; in the experiment on OVCAR-4 [28], -77%; with OVCAR-4 [29] it was -53%. In addition, the Growth in the experiment with OVCAR-4 [30] is reported as 15%; with DU-145 [31], -98%; with MCF7 [35] it was -96%.
